Test results: ChEMBL document CHEMBL1145980, “Molecular modeling calculations of HIV-1 reverse transcriptase nonnucleoside inhibitors: correlation of binding energy with biological activity for novel 2-aryl-substituted benzimidazole analogues” (J Med Chem, 2003)

Biological target: Human immunodeficiency virus type 1 reverse transcriptase (Human immunodeficiency virus 1, UniProt Q72547)
Assay: Inhibition of HIV-1 reverse transcriptase.
Outline: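 Antiviral activity measured in cells infected with the HIV-1-based vector pNLNgoMI/R-E. The vector expresses the murine cell-surface marker gene hsa from the nef reading frame, so vector-infected cells can be identified by that marker. Results are reported as EC50.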

| Structure (SMILES) | EC50 [µM] |
| --- | --- |
| Fc1cccc(F)c1Cn1c(-c2c(F)cccc2F)nc2c(Cl)cccc21 | 0.4 |
| NC(=O)c1cccc2c1nc(-c1c(F)cccc1F)n2Cc1c(F)cccc1F | 0.37 |
| Cc1cccc2c1nc(-c1c(F)cccc1F)n2Cc1c(F)cccc1F | 0.44 |
| Nc1cccc2c1nc(-c1c(F)cccc1F)n2Cc1c(F)cccc1F | 0.53 |
| Fc1cccc(F)c1Cn1c(-c2c(F)cccc2F)nc2c(CCl)cccc21 | 0.16 |
| CNc1cccc2c1nc(-c1c(F)cccc1F)n2Cc1c(F)cccc1F | 2.4 |
| CCc1cccc2c1nc(-c1c(F)cccc1F)n2Cc1c(F)cccc1F | 0.82 |
| N#CCc1cccc2c1nc(-c1c(F)cccc1F)n2Cc1c(F)cccc1F | 0.06 |
| O=[N+]([O-])c1cccc2c1nc(-c1c(F)cccc1F)n2Cc1c(F)cccc1F | 0.45 |
| CC(=O)Nc1cccc2c1nc(-c1c(F)cccc1F)n2Cc1c(F)cccc1F | 1.65 |
| Fc1cccc(F)c1Cn1c(-c2c(F)cccc2F)nc2ccccc21 | 1.7 |
| Cc1cccc2c1nc(-c1c(F)cccc1F)n2Cc1ccccc1 | 0.75 |
| O=Cc1cccc2c1nc(-c1c(F)cccc1F)n2Cc1c(F)cccc1F | 0.1 |

Further lines, results first:

| EC50 [µM] | Structure (SMILES) |
| --- | --- |
| 0.05 | OCc1cccc2c1nc(-c1c(F)cccc1F)n2Cc1c(F)cccc1F |
| 0.08 | COc1cccc2c1nc(-c1c(F)cccc1F)n2Cc1c(F)cccc1F |
| 0.045 | [N-]=[N+]=NCc1cccc2c1nc(-c1c(F)cccc1F)n2Cc1c(F)cccc1F |
| 6.06 | Fc1cccc(F)c1Cn1c(-c2ccccc2)nc2ccccc21 |
| 0.06 | CC(=O)OCc1cccc2c1nc(-c1c(F)cccc1F)n2Cc1c(F)cccc1F |
| 0.04 | CC(=O)N(C)c1cccc2c1nc(-c1c(F)cccc1F)n2Cc1c(F)cccc1F |
| 2.71 | COc1cccc(F)c1-c1nc2c(N)cccc2n1Cc1c(F)cccc1F |
| 1.36 | NCc1cccc2c1nc(-c1c(F)cccc1F)n2Cc1c(F)cccc1F |
| 0.37 | Fc1cccc(F)c1Cn1c(-c2c(F)cccc2F)nc2c(Br)cccc21 |
